Data: ChEMBL document CHEMBL4041542, “Synthesis and biological characterisation of ester and amide derivatives of fusidic acid as antiplasmodial agents” (Bioorg Med Chem Lett, 2017)

Tests used:
Plasmodium falciparum [1] = experiment: Antiplasmodial activity against chloroquine-resistant Plasmodium falciparum K1 by [3H]hypoxanthine incorporation assay; format: functional
Method in brief: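 Multidrug-resistant K1 strain of P. falciparum tested in vitro with a modified [3H]hypoxanthine incorporation assay. IC50 determined. Chloroquine and artesunate served as reference drugs in every experiment.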

Plasmodium falciparum [2] = experiment: Antiplasmodial activity against chloroquine-sensitive Plasmodium falciparum NF54 by LDH assay; format: functional
Method in brief: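 In vitro test on the chloroquine-sensitive NF54 strain of P. falciparum, read out by the lactate dehydrogenase assay. Reported as IC50. Chloroquine and artesunate were included as reference drugs in all experiments.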

Plasmodium falciparum [3] = experiment: Potency index, ratio of fusidic acid IC50 to compound IC50 for chloroquine-sensitive Plasmodium falciparum NF54; format: functional
Method in brief: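 Chloroquine-sensitive P. falciparum NF54 was tested with the lactate dehydrogenase assay, using chloroquine and artesunate as reference drugs. The index is fusidic acid's IC50 divided by the compound's IC50, both against NF54.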

[4] = Selectivity index, ratio of IC50 for CHO cells to IC50 for chloroquine-sensitive Plasmodium falciparum NF54; format: toxicity; conditions: hamster, read-out: Ratio IC50
Method in brief: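 IC50 against Chinese hamster ovary cells (cytotoxicity) was divided by IC50 against P. falciparum NF54. NF54 IC50 came from the lactate dehydrogenase assay, with chloroquine and artesunate as references.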

CHO = experiment: Cytotoxicity against CHO cells; format: cell-based; conditions: Cricetulus griseus
Plasmodium falciparum [5] = experiment: Potency index, ratio of fusidic acid IC50 to compound IC50 for chloroquine-resistant Plasmodium falciparum K1; format: functional
[6] = Stability of the compound assessed as Plasmodium falciparum NF54 esterase-mediated fusidic acid release at 0.5 uM up to 48 hrs by LC-MS/MS analysis; format: ADME; conditions: plasmodium falciparum nf54, isolated protein

Row | Structure (SMILES) | IC50 (Plasmodium falciparum [1]) [µM] | IC50 (Plasmodium falciparum [2]) [µM] | Ratio IC50 (Plasmodium falciparum [3]) | selectivity ratio [4] | IC50 (CHO) [µM] | Ratio IC50 (Plasmodium falciparum [5]) | Stability [6]
1 | CC(=O)O[C@H]1C[C@@]2(C)[C@@H](C[C@@H](O)[C@H]3[C@@]4(C)CC[C@@H](O)[C@@H](C)[C@@H]4CC[C@@]32C)/C1=C(\CCC=C(C)C)C(=O)Oc1ccc2ccccc2c1 | 1.7 | 3.2 | 4 - 49 | > 48 | > 155 | 5 - 17 | 
2 | CC(=O)O[C@H]1C[C@@]2(C)[C@@H](C[C@@H](O)[C@H]3[C@@]4(C)CC[C@@H](O)[C@@H](C)[C@@H]4CC[C@@]32C)/C1=C(\CCC=C(C)C)C(=O)Oc1ccc(Cl)c(Cl)c1 | 2.2 | 3.6 | 4 - 49 | 26 | 95 | 5 - 17 | 
3 | CCCCCCCCCCCCCCNC(=O)/C(CCC=C(C)C)=C1\[C@@H](OC(C)=O)C[C@@]2(C)[C@H]1C[C@@H](O)[C@H]1[C@@]3(C)CC[C@@H](O)[C@@H](C)[C@@H]3CC[C@@]12C | 4 | 13.4 | 4 - 49 | > 10 | > 140 | 5 - 17 | 
4 | CCCCCCCCCCCCOC(=O)/C(CCC=C(C)C)=C1\[C@@H](OC(C)=O)C[C@@]2(C)[C@H]1C[C@@H](O)[C@H]1[C@@]3(C)CC[C@@H](O)[C@@H](C)[C@@H]3CC[C@@]12C | > 14.6 | > 100 |  |  | > 146 |  | 
5 | CC(=O)O[C@H]1C[C@@]2(C)[C@@H](C[C@@H](O)[C@H]3[C@@]4(C)CC[C@@H](O)[C@@H](C)[C@@H]4CC[C@@]32C)/C1=C(\CCC=C(C)C)C(=O)Oc1ccc(Br)cc1 | 1.6 | 2.1 | 20 - 28 | 45 | 95.3 | 12 - 14 | 
6 | CC(=O)O[C@H]1C[C@@]2(C)[C@@H](C[C@@H](O)[C@H]3[C@@]4(C)CC[C@@H](O)[C@@H](C)[C@@H]4CC[C@@]32C)/C1=C(\CCC=C(C)C)C(=O)Oc1ccc(F)cc1 | 1.4 | 2.9 | 20 - 28 | 27 | 79.4 | 12 - 14 | 
7 | CCOC(=O)/C(CCC=C(C)C)=C1\[C@@H](OC(C)=O)C[C@@]2(C)[C@H]1C[C@@H](O)[C@H]1[C@@]3(C)CC[C@@H](O)[C@@H](C)[C@@H]3CC[C@@]12C | 2.2 | 3.4 | 4 - 49 | 19 | 65.5 | 5 - 17 | Stable
8 | CC(=O)O[C@H]1C[C@@]2(C)[C@@H](C[C@@H](O)[C@H]3[C@@]4(C)CC[C@@H](O)[C@@H](C)[C@@H]4CC[C@@]32C)/C1=C(\CCC=C(C)C)C(=O)Oc1cc(C)ccc1C | 1.4 | 3 | 4 - 49 | 34 | 103 | 5 - 17 | 
9 | CC(=O)O[C@H]1C[C@@]2(C)[C@@H](C[C@@H](O)[C@H]3[C@@]4(C)CC[C@@H](O)[C@@H](C)[C@@H]4CC[C@@]32C)/C1=C(\CCC=C(C)C)C(=O)Oc1cccc(Cl)c1 | 1.2 | 1.4 | 4 - 49 | 63 | 87.7 | 5 - 17 | 
10 | CC(=O)O[C@H]1C[C@@]2(C)[C@@H](C[C@@H](O)[C@H]3[C@@]4(C)CC[C@@H](O)[C@@H](C)[C@@H]4CC[C@@]32C)/C1=C(\CCC=C(C)C)C(=O)Oc1ccc(Cl)cc1 | 1.4 | 2.3 | 20 - 28 | 31 | 71.6 | 12 - 14 | 
11 | COc1cccc(OC(=O)/C(CCC=C(C)C)=C2\[C@@H](OC(C)=O)C[C@@]3(C)[C@H]2C[C@@H](O)[C@H]2[C@@]4(C)CC[C@@H](O)[C@@H](C)[C@@H]4CC[C@@]23C)c1 | 1.3 | 1.8 | 4 - 49 | 48 | 86.4 | 5 - 17 | 
12 | CC(=O)O[C@H]1C[C@@]2(C)[C@@H](C[C@@H](O)[C@H]3[C@@]4(C)CC[C@@H](O)[C@@H](C)[C@@H]4CC[C@@]32C)/C1=C(\CCC=C(C)C)C(=O)Oc1ccc(Cl)cc1Cl | 1.7 | 3.5 | 4 - 49 | 28 | 99.7 | 5 - 17 | 
13 | CC(=O)O[C@H]1C[C@@]2(C)[C@@H](C[C@@H](O)[C@H]3[C@@]4(C)CC[C@@H](O)[C@@H](C)[C@@H]4CC[C@@]32C)/C1=C(\CCC=C(C)C)C(=O)Oc1ccc(C)cc1C | 1.4 | 2.4 | 4 - 49 | 41 | 98.9 | 5 - 17 | 
14 | CCCCCCCCCCCCCCOC(=O)/C(CCC=C(C)C)=C1\[C@@H](OC(C)=O)C[C@@]2(C)[C@H]1C[C@@H](O)[C@H]1[C@@]3(C)CC[C@@H](O)[C@@H](C)[C@@H]3CC[C@@]12C | > 14 | > 100 |  |  | > 140 |  | 
15 | CCCCCCCCCCCCCCCCNC(=O)/C(CCC=C(C)C)=C1\[C@@H](OC(C)=O)C[C@@]2(C)[C@H]1C[C@@H](O)[C@H]1[C@@]3(C)CC[C@@H](O)[C@@H](C)[C@@H]3CC[C@@]12C | > 13.5 | > 100 |  |  | > 135 |  | 
16 | CCCCCCCCOC(=O)/C(CCC=C(C)C)=C1\[C@@H](OC(C)=O)C[C@@]2(C)[C@H]1C[C@@H](O)[C@H]1[C@@]3(C)CC[C@@H](O)[C@@H](C)[C@@H]3CC[C@@]12C | 1.6 | 4.6 | 4 - 49 | 20 | 92.4 | 5 - 17 | 
17 | CC(=O)O[C@H]1C[C@@]2(C)[C@@H](C[C@@H](O)[C@H]3[C@@]4(C)CC[C@@H](O)[C@@H](C)[C@@H]4CC[C@@]32C)/C1=C(\CCC=C(C)C)C(=O)Oc1cccc(F)c1 | 2 | 2.6 | 4 - 49 | 34 | 89.4 | 5 - 17 | 
18 | CC(=O)O[C@H]1C[C@@]2(C)[C@@H](C[C@@H](O)[C@H]3[C@@]4(C)CC[C@@H](O)[C@@H](C)[C@@H]4CC[C@@]32C)/C1=C(\CCC=C(C)C)C(=O)Oc1cc(F)cc(F)c1 |  | 4.7 | 4 - 49 | 21 | 96.7 | 5 - 17 | 
19 | CC(=O)O[C@H]1C[C@@]2(C)[C@@H](C[C@@H](O)[C@H]3[C@@]4(C)CC[C@@H](O)[C@@H](C)[C@@H]4CC[C@@]32C)/C1=C(\CCC=C(C)C)C(=O)Oc1ccccc1 | 1.4 | 2.4 | 20 - 28 | 41 | 99.4 | 12 - 14 | Stable
20 | CCCCCCCCCCCCNC(=O)/C(CCC=C(C)C)=C1\[C@@H](OC(C)=O)C[C@@]2(C)[C@H]1C[C@@H](O)[C@H]1[C@@]3(C)CC[C@@H](O)[C@@H](C)[C@@H]3CC[C@@]12C | 1.5 | 1.2 | 4 - 49 | > 122 | > 146 | 5 - 17 | 
21 | CC(=O)O[C@H]1C[C@@]2(C)[C@@H](C[C@@H](O)[C@H]3[C@@]4(C)CC[C@@H](O)[C@@H](C)[C@@H]4CC[C@@]32C)/C1=C(\CCC=C(C)C)C(=O)Oc1cccc(Br)c1 | 1.6 | 2.6 | 4 - 49 | 38 | 98.3 | 5 - 17 | 
22 | CC(=O)O[C@H]1C[C@@]2(C)[C@@H](C[C@@H](O)[C@H]3[C@@]4(C)CC[C@@H](O)[C@@H](C)[C@@H]4CC[C@@]32C)/C1=C(\CCC=C(C)C)C(=O)Oc1cc(Cl)cc(Cl)c1 | 1.1 | 2 | 4 - 49 | 41 | 81.9 | 5 - 17 | 
23 | CCCCOC(=O)/C(CCC=C(C)C)=C1\[C@@H](OC(C)=O)C[C@@]2(C)[C@H]1C[C@@H](O)[C@H]1[C@@]3(C)CC[C@@H](O)[C@@H](C)[C@@H]3CC[C@@]12C | 1.5 | 2.9 | 4 - 49 | 13 | 37.4 | 5 - 17 | 
24 | CCCCCCCCCCCCCCCCOC(=O)/C(CCC=C(C)C)=C1\[C@@H](OC(C)=O)C[C@@]2(C)[C@H]1C[C@@H](O)[C@H]1[C@@]3(C)CC[C@@H](O)[C@@H](C)[C@@H]3CC[C@@]12C | > 13.5 | > 100 |  |  | > 135 |  | 
25 | C[C@H]1[C@H](OC(=O)CCC(=O)O)O[C@@H]2O[C@@]3(C)CC[C@H]4[C@H](C)CC[C@@H]1[C@@]24OO3 [ARTESUNATE] | 0.0026 | 0.0093 |  |  |  |  | 
26 | CC[C@H]1CN2CCc3cc(OC)c(OC)cc3[C@@H]2C[C@@H]1C[C@H]1NCCc2cc(OC)c(OC)cc21 [EMETINE] |  |  |  |  | 0.178 |  | 
